These results are taken from ChEMBL document CHEMBL2331406, “In vitro activity of scorpiand-like azamacrocycle derivatives in promastigotes and intracellular amastigotes of Leishmania infantum and Leishmania braziliensis” (Eur J Med Chem, 2013).

Series [1] in a line: Selectivity index, ratio of IC50 for mouse J774.2 cells to IC50 for axenic amastigote form of Leishmania braziliensis MHOM/BR/1975/M2904. It is filed as toxicity. Put shortly:
(§1)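 Axenic amastigotes obtained by 3-day promastigote transformation in supplemented M199 + 10% heat-inactivated FCS, pH 5.4, 37 °C. […] Host toxicity: J774.2, 72 h, PI/FDA flow cytometry. SI = macrophage IC50/axenic amastigote IC50; ratio is compound SI over Glucantime SI.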

The test system of series [2] is Leishmania braziliensis. Put plainly: Antileishmanial activity against axenic amastigote form of Leishmania braziliensis MHOM/BR/1975/M2904 after 72 hrs by haemocytometric analysis. It is filed as functional, MHOM/BR/75/M2904. In a few lines:
(§2)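 Axenic amastigotes made by culturing promastigotes 3 days at 37 °C in M199 with 10% heat-inactivated FCS plus organic acids, amino acids, sucrose, bicarbonate, MES, haemin and gentamicin, pH 5.4. Compound effect counted in a Neubauer haemocytometer chamber. IC50 by linear regression of Kc values at 1, 10, 25, 50 and 100.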

Series [3] can be described thus: Selectivity index, ratio of IC50 for mouse J774.2 cells to IC50 for amastigote form of Leishmania braziliensis MHOM/BR/1975/M2904 infected in J774.2 cells. It is filed as toxicity, cell-based. Put shortly: (§3)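 J774.2 macrophages in MEM + 2 mM glutamine + 20% inactivated FCS were infected with stationary-phase promastigotes (10:1) for 24 h at 37 °C, 5% CO2. After washing, compounds were added at […] for 72 h. Amastigote reduction was scored in methanol-fixed, Giemsa-stained preparations; IC50 by regression; triplicates. SI = J774.2 IC50 (72 h flow cytometry)/amastigote IC50; ratio is versus Glucantime SI.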

Series [4] relates to Leishmania braziliensis. Nature of the series: Antileishmanial activity against amastigote form of Leishmania braziliensis MHOM/BR/1975/M2904 infected in J774.2 cells after 72 hrs by haemocytometric analysis. It is filed as functional, cell-based, MHOM/BR/75/M2904. Put shortly:
(§4)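 J774.2 macrophages grown in MEM with 2 mM glutamine and 20% inactivated FCS at 37 °C in 5% CO2. Infected with stationary-phase promastigotes at 10:1 for 24 h, then washed free of non-phagocytosed parasites. Compounds at 1, 10, 25, 50 and 100 for 72 h. Amastigotes counted on methanol-fixed, Giemsa-stained preparations and % reduction taken vs untreated. IC50 by linear regression of Kc values; three separate determinations.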

A short description of series [5]: Selectivity index, ratio of IC50 for mouse J774.2 cells to IC50 for amastigote form of Leishmania infantum MCAN/ES/2001/UCM-10 infected in J774.2 cells. It is filed as toxicity, cell-based. In a few lines:
as §3

Series [6] deals with Leishmania infantum. Nature of the series: Antileishmanial activity against promastigote form of Leishmania infantum MCAN/ES/2001/UCM-10 after 72 hrs by haemocytometric analysis. It is filed as functional, organism-based. In a few lines:
(§5)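 Promastigotes grown at 28 °C in MTL medium with 10% inactivated FCS. Compounds in DMSO (0.1%), diluted in culture medium to 100, 50, 25, 10 and 1. Cells counted at 72 h in a Neubauer haemocytometric chamber. IC50 (50% inhibition) by linear regression of Kc values.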

Series [7] deals with Leishmania infantum. Put plainly: Antileishmanial activity against amastigote form of Leishmania infantum MCAN/ES/2001/UCM-10 infected in J774.2 cells after 72 hrs by haemocytometric analysis. It is filed as functional, organism-based. Put shortly: as §4
In series [8] the test system is Leishmania infantum. Put plainly: Antileishmanial activity against axenic amastigote form of Leishmania infantum MCAN/ES/2001/UCM-10 after 72 hrs by haemocytometric analysis. It is filed as functional, organism-based. In a few lines: as §2
Series [9] is described as follows: Selectivity index, ratio of IC50 for mouse J774.2 cells to IC50 for axenic amastigote form of Leishmania infantum MCAN/ES/2001/UCM-10. It is filed as toxicity. In a few lines:
as §1

Series [10] is described as follows: Selectivity index, ratio of IC50 for mouse J774.2 cells to IC50 for promastigote form of Leishmania braziliensis MHOM/BR/1975/M2904. It is filed as toxicity.
Series [11] can be described thus: Selectivity index, ratio of IC50 for mouse J774.2 cells to IC50 for promastigote form of Leishmania infantum MCAN/ES/2001/UCM-10. It is filed as toxicity. In a few lines:
(§6)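 J774.2 toxicity: 72 h at the same concentrations, viability by flow cytometry with propidium iodide/fluorescein diacetate; IC50 by linear regression. SI = macrophage IC50/parasite IC50; ratio is compound SI over Glucantime SI.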

Series [12] relates to Leishmania infantum. Put plainly: Antileishmanial activity against promastigote form of Leishmania infantum MCAN/ES/2001/UCM-10 infected in J774.2 cells assessed as inhibition of number of amastigotes per host cell at IC25 concentration incubated for 12 hrs followed by compound washout measured after 48 hrs by microscopic analysis. It is filed as functional. In a few lines: (§7)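 J774.2 cells seeded at 1 × 10^4 cells/well on coverslips and cultured 2 days. Infected with promastigotes at 10:1 with drug at IC25 added immediately, for 12 h at 37 °C in 5% CO2. Parasites and drug washed out, then grown 10 days with washing and fresh medium every 48 h. On methanol-fixed, Giemsa-stained slides, % infected cells and amastigotes per infected cell scored from more than 200 host cells. Three determinations.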

In series [13] the test system is Leishmania braziliensis. Put plainly: Antileishmanial activity against promastigote form of […] Leishmania braziliensis MHOM/BR/1975/M2904 infected in J774.2 cells assessed as inhibition of infection in host cells at IC25 concentration incubated for 12 hrs […] by microscopic analysis. As to conditions: MHOM/BR/75/M2904. It is filed as functional.

Series [14] deals with Leishmania infantum. Nature of the series: Antileishmanial activity against promastigote form of Leishmania infantum MCAN/ES/2001/UCM-10 infected in J774.2 cells assessed as inhibition of infection in host cells at IC25 concentration incubated for 12 hrs followed by compound washout measured after 48 hrs by microscopic analysis. It is filed as functional. In a few lines:
as §7

Series [15] relates to Leishmania braziliensis. Put plainly: Antileishmanial activity against promastigote form of […] MHOM/BR/1975/M2904 infected in J774.2 cells assessed as inhibition of number of amastigotes per host cell at IC25 concentration incubated for 12 hrs followed by compound washout measured after 48 hrs by microscopic analysis. It is filed as functional. The following applies: MHOM/BR/75/M2904. Put shortly: as §7

A short description of series [16]: Ratio of compound selectivity index to glucantime selectivity index for amastigote form of Leishmania braziliensis MHOM/BR/1975/M2904 infected in J774.2 cells over mouse J774.2 cells. In a few lines:
as §3

The subject of series [17] is Leishmania braziliensis. Nature of the series: Antileishmanial activity against promastigote form of Leishmania braziliensis MHOM/BR/1975/M2904 assessed as empty cytoplasmic at IC25 concentration after 96 hrs by MET microscopic analysis. The following applies: MHOM/BR/75/M2904. It is filed as functional. In a few lines:
(§8)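 Promastigotes at 5 × 10^5 cells/mL in MTL medium with compound at IC25 for 96 h. Ultrastructure examined by transmission electron microscopy against untreated control parasites.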

In series [18] the test system is Leishmania braziliensis. Nature of the series: Antileishmanial activity against promastigote form of Leishmania braziliensis MHOM/BR/1975/M2904 assessed as electro-dense vesicles at IC25 concentration after 96 hrs by MET microscopic analysis. It is filed as functional. The following applies: MHOM/BR/75/M2904. Put shortly:
as §8

Another series concerns J774.2. Nature of the series: Cytotoxicity against mouse J774.2 cells after 72 hrs by PI-staining based flow cytometric analysis. The following applies: J774.2, 72 h. It is filed as cell-based. Put shortly: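 J774.2 macrophages (ECACC 91051511, female BALB/c mouse tumour) treated 72 h with 100, 50, 25, 10 and 1 of compound. Propidium iodide then fluorescein diacetate each added for 10 min at 28 °C in the dark. Cells pelleted at 400g, washed in PBS and analysed by flow cytometry. Viability % vs control; IC50 by linear regression of Kc values.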

In series [19] the test system is Leishmania braziliensis. Nature of the series: Antileishmanial activity against promastigote form of Leishmania braziliensis MHOM/BR/1975/M2904 assessed as mortality at IC25 concentration after 96 hrs by MET microscopic analysis. It is filed as functional. The following applies: MHOM/BR/75/M2904. In a few lines: as §8
In series [20] the test system is Leishmania braziliensis. Put plainly: Antileishmanial activity against promastigote form of Leishmania braziliensis MHOM/BR/1975/M2904 after 72 hrs by haemocytometric analysis. It is filed as functional. As to conditions: MHOM/BR/75/M2904, 72 h. Put shortly:
as §5

Series [21] has as its system Leishmania braziliensis. Put plainly: Antileishmanial activity against promastigote form of Leishmania braziliensis MHOM/BR/1975/M2904 assessed as cytoplasmic alterations at IC25 concentration after 96 hrs by MET microscopic analysis. It is filed as functional. The following applies: MHOM/BR/75/M2904. In a few lines:
as §8

Series [22] in a line: Ratio of compound selectivity index to glucantime selectivity index for amastigote form of Leishmania infantum MCAN/ES/2001/UCM-10 infected in J774.2 cells over mouse J774.2 cells. In a few lines: as §3
Series [23] is described as follows: Ratio of compound selectivity index to glucantime selectivity index for axenic amastigote form of Leishmania infantum MCAN/ES/2001/UCM-10 over mouse J774.2 cells. In a few lines:
as §1

Series [24] is described as follows: Ratio of compound selectivity index to glucantime selectivity index for promastigote form of Leishmania braziliensis MHOM/BR/1975/M2904 over mouse J774.2 cells.
Series [25] can be described thus: Ratio of compound selectivity index to glucantime selectivity index for promastigote form of Leishmania infantum MCAN/ES/2001/UCM-10 over mouse J774.2 cells. Put shortly:
as §6

Series [26] can be described thus: Ratio of compound selectivity index to glucantime selectivity index for axenic amastigote form of Leishmania braziliensis MHOM/BR/1975/M2904 over mouse J774.2 cells. In a few lines:
as §1

Where [27] appears, read: J774.2 cells, read-out: Ratio IC50.
The mark [28] stands for this setting: Leishmania infantum, MCAN/ES/2001/UCM-10, 72 h.

Activity calls are given as the source filed them. The rule behind the calls is not given here.

In general, IC50 refers to the concentration at which inhibition is half-maximal. High values mean weaker potency in that assay, low ones greater potency in that assay. In the case of “MEGLUMINE ANTIMONATE [listing 1 of 2 here]”, the “Ratio IC50” value in [1] was determined as 0.5; in series [3], 0.8; in series [5], 0.5; in series [9] it was 0.5; in [10] it was 0.6; in series [11], 0.8. For the same molecule, the IC50 in the series on Leishmania braziliensis [2] is 30.9 µM; in the series with Leishmania braziliensis [4] (j774.2), 19.7 µM; in the series on Leishmania infantum [6] it was 18 µM; in the series with Leishmania infantum [7] (j774.2), 30.8 µM; in the series with Leishmania infantum [8], 31 µM.
What is called inhibition is the percentage by which the read-out fell short of the control. For the molecule “MEGLUMINE ANTIMONATE [listing 2 of 2 here]”, the inhibition with Leishmania infantum [12] came out at 30%; in the series on Leishmania braziliensis [13], 22%; in the series on Leishmania infantum [14], 24%; in the series on Leishmania braziliensis [15] it was 37%.
With `Br.NCCCNCCN1CCNCc2cccc(n2)CNCC1`, the Ratio in series [16] stood at 14; in series [22] it was 10; in series [23], 15; in [24] it was 24; in series [25], 11; in [26], 14. Further, the selectivity ratio in series [1] (setting [27]) amounted to 7; in series [3] (setting [27]) it was 11.5; in series [5] (setting [27]) it was 4.9; in series [9] (setting [27]), 7.4; in series [10] (setting [27]) it was 14.2; in series [11] (setting [27]), 9.1. The outcome in the series with Leishmania braziliensis [17], in the series with Leishmania braziliensis [18], in the series with Leishmania braziliensis [19] and with Leishmania braziliensis [21] was Active. In addition, the IC50 in the series with Leishmania braziliensis [2] (Leishmania braziliensis, MHOM/BR/75/M2904, 72 h) came to 31.4 µM; in the series on Leishmania braziliensis [4] (Leishmania braziliensis, MHOM/BR/75/M2904, J774.2, 72 h), 19.1 µM; with J774.2, 220 µM; in the series on Leishmania braziliensis [20], 15.5 µM; with Leishmania infantum [6] (setting [28]), 24.2 µM; in the series on Leishmania infantum [7] (Leishmania infantum, MCAN/ES/2001/UCM-10, J774.2, 72 h), 44.9 µM. In the series with Leishmania infantum [8] (setting [28]), this molecule displayed an IC50 of 29.8 µM.
